This note sets out measurements from ChEMBL document CHEMBL4823258, “Development of Dimethylisoxazole-Attached Imidazo[1,2-a]pyridines as Potent and Selective CBP/P300 Inhibitors” (J Med Chem, 2021).

One assay is filed under the species Homo sapiens. Nature of the assay: Selectivity ratio of IC50 for His-tagged BRD4 BD1 (unknown origin) using biotinylated-JQ1 peptide as substrate to IC50 for His-tagged CBP (unknown origin) using biotinylated-H3K56ac peptide as substrate incubated for 1 hr by AlphaScreen assay. On the technique in general: In Alpha technology, singlet oxygen from a donor bead excites a nearby acceptor bead.

For assay [1], the target named is T1, Bromodomain-containing protein 4 (Homo sapiens, UniProt O60885). Put plainly: Inhibition of His-tagged BRD4 BD1 (unknown origin) using biotinylated-JQ1 peptide as substrate incubated for 1 hr by AlphaScreen assay.
In assay [2] the target is T2, CREB-binding protein (Homo sapiens, UniProt Q92793). Put plainly: Binding affinity to human partial length CREBBP (R1081 to G1197 residues) expressed in bacterial expression system assessed as melting temperature by differential scanning fluorometry (reference value: 46.7 degreeC). A general note: DSF heats the sample and reads unfolding from a dye or from intrinsic fluorescence.
Target sequence in this assay (Q92793 2-2442 limits assumed): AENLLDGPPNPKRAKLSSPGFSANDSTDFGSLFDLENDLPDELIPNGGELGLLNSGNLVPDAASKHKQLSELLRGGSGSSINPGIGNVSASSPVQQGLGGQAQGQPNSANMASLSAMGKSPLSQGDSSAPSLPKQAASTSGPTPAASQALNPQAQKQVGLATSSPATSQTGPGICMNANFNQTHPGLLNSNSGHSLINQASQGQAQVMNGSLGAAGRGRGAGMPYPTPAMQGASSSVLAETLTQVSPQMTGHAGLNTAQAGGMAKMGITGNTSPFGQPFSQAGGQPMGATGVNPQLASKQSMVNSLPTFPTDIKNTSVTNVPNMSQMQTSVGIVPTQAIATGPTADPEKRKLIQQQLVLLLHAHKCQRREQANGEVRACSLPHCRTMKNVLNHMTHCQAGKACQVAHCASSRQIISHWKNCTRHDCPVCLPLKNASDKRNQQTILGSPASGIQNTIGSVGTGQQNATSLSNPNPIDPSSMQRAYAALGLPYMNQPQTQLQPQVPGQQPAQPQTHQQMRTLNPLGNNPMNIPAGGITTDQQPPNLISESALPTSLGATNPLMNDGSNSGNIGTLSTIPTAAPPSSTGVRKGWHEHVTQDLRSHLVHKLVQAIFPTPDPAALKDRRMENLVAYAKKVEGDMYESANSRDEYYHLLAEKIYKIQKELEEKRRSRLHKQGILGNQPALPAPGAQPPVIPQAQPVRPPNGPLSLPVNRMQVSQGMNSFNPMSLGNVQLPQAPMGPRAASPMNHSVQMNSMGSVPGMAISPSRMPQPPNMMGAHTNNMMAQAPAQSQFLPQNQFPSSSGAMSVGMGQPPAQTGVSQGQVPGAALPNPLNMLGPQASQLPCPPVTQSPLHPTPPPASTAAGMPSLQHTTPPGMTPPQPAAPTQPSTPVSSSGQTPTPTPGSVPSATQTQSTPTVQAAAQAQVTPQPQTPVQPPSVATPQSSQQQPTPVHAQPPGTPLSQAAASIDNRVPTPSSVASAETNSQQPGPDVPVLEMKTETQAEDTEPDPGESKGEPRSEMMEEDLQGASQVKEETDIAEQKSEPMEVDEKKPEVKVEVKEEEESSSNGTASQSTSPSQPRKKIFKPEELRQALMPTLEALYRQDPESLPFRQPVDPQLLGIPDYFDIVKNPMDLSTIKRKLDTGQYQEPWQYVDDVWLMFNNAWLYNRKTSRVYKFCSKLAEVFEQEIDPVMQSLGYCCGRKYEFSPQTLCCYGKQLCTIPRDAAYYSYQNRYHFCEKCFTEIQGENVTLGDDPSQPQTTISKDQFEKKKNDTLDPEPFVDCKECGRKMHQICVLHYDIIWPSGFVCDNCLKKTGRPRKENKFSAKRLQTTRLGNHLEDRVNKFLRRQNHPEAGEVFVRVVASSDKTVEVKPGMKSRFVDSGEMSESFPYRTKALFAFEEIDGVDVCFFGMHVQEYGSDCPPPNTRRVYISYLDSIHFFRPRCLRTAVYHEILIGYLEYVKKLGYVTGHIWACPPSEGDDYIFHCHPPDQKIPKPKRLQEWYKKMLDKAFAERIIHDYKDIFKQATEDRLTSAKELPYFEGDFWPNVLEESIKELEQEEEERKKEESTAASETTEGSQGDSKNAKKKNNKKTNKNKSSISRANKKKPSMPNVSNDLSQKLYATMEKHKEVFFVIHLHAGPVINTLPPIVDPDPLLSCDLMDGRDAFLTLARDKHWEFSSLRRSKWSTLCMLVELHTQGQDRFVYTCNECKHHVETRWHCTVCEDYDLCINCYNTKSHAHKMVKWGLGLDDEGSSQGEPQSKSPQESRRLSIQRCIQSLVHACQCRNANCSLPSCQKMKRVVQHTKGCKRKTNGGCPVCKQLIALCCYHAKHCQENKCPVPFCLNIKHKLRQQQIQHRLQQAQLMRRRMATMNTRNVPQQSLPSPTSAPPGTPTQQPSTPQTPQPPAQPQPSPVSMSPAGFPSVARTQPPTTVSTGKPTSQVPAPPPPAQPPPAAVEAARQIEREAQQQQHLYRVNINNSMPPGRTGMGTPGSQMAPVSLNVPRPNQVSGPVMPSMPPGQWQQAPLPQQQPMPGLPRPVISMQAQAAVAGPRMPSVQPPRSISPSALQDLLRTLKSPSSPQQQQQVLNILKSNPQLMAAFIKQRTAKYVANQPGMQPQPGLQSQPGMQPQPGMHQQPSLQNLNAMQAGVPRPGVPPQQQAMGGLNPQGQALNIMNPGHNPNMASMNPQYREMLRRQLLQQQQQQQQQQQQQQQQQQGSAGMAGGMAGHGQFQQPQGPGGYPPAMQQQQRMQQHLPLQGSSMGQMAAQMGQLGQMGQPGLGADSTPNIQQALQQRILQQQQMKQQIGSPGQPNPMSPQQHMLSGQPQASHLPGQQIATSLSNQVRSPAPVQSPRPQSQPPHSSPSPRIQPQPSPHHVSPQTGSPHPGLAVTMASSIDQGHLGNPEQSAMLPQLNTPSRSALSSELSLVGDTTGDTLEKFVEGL

For assay [3], the target named is T3, Histone acetyltransferase p300 (Homo sapiens, UniProt Q09472). Put plainly: Binding affinity to human partial length EP300 (A1040 to G1161 residues) expressed in bacterial expression system assessed as melting temperature by differential scanning fluorometry (reference value: 42.1 degreeC).
Assay [4] deals with T1, Bromodomain-containing protein 4. Nature of the assay: Binding affinity to human partial length BRD4 bromodomain 1 long isoform (N44 to E168 residues) expressed in bacterial expression system assessed as melting temperature by differential scanning fluorometry (reference value: 50.1 degreeC).
Assay [5] addresses T2, CREB-binding protein. Nature of the assay: Inhibition of His-tagged CBP (unknown origin) using biotinylated-H3K56ac peptide as substrate incubated for 1 hr by AlphaScreen assay.
Target sequence in this assay (Q92793 whole entry, the tested form may be a part): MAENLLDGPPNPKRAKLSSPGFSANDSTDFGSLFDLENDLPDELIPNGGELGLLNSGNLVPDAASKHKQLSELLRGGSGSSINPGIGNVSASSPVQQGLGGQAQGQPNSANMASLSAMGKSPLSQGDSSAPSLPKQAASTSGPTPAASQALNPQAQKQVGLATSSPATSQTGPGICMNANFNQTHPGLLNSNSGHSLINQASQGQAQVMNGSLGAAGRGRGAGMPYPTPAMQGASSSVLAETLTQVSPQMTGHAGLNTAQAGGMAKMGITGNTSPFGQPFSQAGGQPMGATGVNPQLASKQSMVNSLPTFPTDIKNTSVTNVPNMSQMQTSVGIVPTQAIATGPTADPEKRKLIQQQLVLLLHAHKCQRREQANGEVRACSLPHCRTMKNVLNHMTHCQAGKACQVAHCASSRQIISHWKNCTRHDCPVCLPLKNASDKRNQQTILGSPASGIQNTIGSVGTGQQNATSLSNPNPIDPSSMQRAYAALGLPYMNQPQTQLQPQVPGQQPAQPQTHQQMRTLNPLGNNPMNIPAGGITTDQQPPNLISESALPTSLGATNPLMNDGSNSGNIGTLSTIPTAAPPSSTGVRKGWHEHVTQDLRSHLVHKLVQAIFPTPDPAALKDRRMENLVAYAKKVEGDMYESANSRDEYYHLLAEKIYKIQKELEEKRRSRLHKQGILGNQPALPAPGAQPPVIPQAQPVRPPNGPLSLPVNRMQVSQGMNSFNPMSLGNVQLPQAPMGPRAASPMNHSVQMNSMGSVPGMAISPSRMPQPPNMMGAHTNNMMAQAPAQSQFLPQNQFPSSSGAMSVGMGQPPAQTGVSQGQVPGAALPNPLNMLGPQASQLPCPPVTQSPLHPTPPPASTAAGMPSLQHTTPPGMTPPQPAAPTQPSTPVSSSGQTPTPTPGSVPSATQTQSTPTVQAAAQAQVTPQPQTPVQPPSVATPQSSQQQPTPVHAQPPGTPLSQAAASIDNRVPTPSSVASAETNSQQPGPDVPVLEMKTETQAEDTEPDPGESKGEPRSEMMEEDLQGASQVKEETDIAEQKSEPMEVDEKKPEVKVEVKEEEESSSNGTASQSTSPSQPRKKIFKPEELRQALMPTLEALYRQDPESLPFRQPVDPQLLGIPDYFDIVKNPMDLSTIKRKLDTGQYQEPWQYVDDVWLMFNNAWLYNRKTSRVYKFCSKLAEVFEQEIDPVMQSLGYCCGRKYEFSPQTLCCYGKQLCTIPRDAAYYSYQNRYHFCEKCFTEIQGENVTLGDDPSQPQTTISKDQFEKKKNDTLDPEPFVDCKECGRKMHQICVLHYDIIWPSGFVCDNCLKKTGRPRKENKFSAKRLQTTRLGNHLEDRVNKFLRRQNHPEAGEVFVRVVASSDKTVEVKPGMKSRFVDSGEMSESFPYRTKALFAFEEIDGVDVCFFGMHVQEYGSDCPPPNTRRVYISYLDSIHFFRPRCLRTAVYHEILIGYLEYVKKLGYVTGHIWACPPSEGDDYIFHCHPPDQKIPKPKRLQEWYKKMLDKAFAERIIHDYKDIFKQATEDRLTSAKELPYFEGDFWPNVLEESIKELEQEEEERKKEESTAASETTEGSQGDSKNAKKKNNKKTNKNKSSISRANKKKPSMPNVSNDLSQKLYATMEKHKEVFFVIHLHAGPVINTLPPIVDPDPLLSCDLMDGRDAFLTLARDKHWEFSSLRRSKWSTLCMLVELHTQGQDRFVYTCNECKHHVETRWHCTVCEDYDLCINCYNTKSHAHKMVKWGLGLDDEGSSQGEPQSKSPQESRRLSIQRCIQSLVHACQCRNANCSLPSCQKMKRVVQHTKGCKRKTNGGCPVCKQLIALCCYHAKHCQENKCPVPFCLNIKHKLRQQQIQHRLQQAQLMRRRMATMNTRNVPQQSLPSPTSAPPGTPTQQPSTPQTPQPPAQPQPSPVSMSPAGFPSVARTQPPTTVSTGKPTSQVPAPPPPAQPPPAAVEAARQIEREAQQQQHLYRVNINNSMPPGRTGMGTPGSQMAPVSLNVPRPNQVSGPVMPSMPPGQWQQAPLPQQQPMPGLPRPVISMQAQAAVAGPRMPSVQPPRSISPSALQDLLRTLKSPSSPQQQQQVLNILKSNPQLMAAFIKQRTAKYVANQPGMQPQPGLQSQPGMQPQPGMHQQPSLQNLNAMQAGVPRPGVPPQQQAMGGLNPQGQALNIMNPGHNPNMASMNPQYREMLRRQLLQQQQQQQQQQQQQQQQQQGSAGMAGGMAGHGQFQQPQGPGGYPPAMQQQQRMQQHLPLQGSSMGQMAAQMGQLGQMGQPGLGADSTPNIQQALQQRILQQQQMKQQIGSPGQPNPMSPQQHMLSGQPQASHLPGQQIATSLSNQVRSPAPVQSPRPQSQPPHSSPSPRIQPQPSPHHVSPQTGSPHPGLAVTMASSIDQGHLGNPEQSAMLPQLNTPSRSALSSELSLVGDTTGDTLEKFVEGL
The target of assay [6] is CREB-binding protein/Histone acetyltransferase p300 (Homo sapiens) (UniProt Q09472+Q92793). Nature of the assay: Inhibition of CBP/EP300 in human MM1.S cells assessed as perturbation of IRF4/Myc axis at 2.5 uM incubated for 24 hrs by immunoblot analysis. On the technique in general: A western blot detects proteins with antibodies after separation by electrophoresis.
A further assay relates to MOLM-13. Nature of the assay: Cytotoxicity against human MOLM-13 cells assessed as cell growth inhibition incubated for 5 days by CellTiter-Glo luminescence assay. In kind it is functional, cell-based. The following applies: MOLM-13, 120 h.
The target in assay [7] is T3, Histone acetyltransferase p300. Put plainly: Binding affinity to human partial length EP300 (A1040 to G1161 residues) expressed in bacterial expression system by BromoELECT assay. In outline: (§1)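 Kd by Eurofins BromoELECT, standard protocol, measured in duplicate.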
Assay [8] concerns the target T2, CREB-binding protein. Nature of the assay: Binding affinity to human partial length CREBBP (R1081 to G1197 residues) expressed in bacterial expression system by BromoELECT assay. In outline:
as §1
Target sequence in this assay (Q92793 whole entry, the tested form may be a part): as above

Assay [9] concerns the target T1, Bromodomain-containing protein 4. Nature of the assay: Binding affinity to human partial length BRD4 bromodomain 1 long isoform (N44 to E168 residues) expressed in bacterial expression system by BromoELECT assay. In outline:
as §1

For assay [10], the target named is T2, CREB-binding protein. Put plainly: Inhibition of CBP in human MOLM-13 cells assessed as reduction in H3K27Ac level at 1 to 10 uM incubated for 2 hrs by Western blot analysis. In kind it is cell-based. The following applies: dose 1-10 µM.
Target sequence in this assay (Q92793 2-2442 limits assumed): as the sequence (Q92793 2-2442 limits assumed) above
Assay [11] concerns the target T2, CREB-binding protein. Nature of the assay: Inhibition of CBP in human MOLM-13 cells assessed as depletion of Myc at 1 to 10 uM incubated for 2 hrs by Western blot analysis. In kind it is cell-based. As to conditions: dose 1-10 µM.
Target sequence in this assay (Q92793 2-2442 limits assumed): as above
For assay [12], the target named is T2, CREB-binding protein. Put plainly: Inhibition of CBP in human MOLM-13 cells assessed as reduction in H3K27Ac level at 3 uM incubated for 2 hrs.
Target sequence in this assay (Q92793 2-2442 limits assumed): as above

Active and inactive are the calls of the source. No cut-off for these calls is given here.

On to `COc1ccc(-c2nc3cc(-c4c(C)noc4C)ccn3c2NCC(=O)OC(C)(C)C)cc1`, for which the Ratio IC50 in the assay listed under Homo sapiens is over 3.
In assay [1], `Cc1noc(C)c1-c1ccn2c(NCC(=O)OC(C)(C)C)c(CCc3ccccc3)nc2c1` returned an IC50 of over 50 µM. Also, the Ratio IC50 in the assay filed under Homo sapiens is over 6.
Consider `COc1ccc(CCc2nc3cc(-c4c(C)noc4C)ccn3c2NC(C)C)cc1OC`, for which the Ratio IC50 in the assay listed under Homo sapiens came out at 6.
With `Cc1noc(C)c1-c1ccn2c(NC3CCCCC3)c(CCc3ccccc3)nc2c1`, in the assay filed under Homo sapiens, the Ratio IC50 amounted to 10. The Tm at CREB-binding protein [2] was found to be 49.2 °C; in assay [3], 44.7 °C; in [4] it was 51 °C.
As to `COc1ccc(CCCc2nc3cc(-c4c(C)noc4C)ccn3c2NC2CCCCC2)cc1Cl`, the values for the IC50 (at CREB-binding protein [5]; in assay [1]) were 8.96 µM and 24.5 µM, respectively. Besides, the Ratio IC50 in the assay filed under Homo sapiens amounted to 3. In addition, the Tm at CREB-binding protein [2] was determined as 55.2 °C; in assay [3], 50.6 °C; in assay [4], 51.6 °C.
The compound `COc1ccc(CCc2nc3cc(-c4c(C)noc4C)ccn3c2NC(C)C)cc1` registered an IC50 at CREB-binding protein [5] of 0.29 µM. Also, the Ratio IC50 in the assay listed under Homo sapiens turned out to be 34.
Turning to `CCOc1ccc(CCc2nc3cc(-c4c(C)noc4C)ccn3c2NC2CCCCC2)cc1`, the Ratio IC50 in the assay listed under Homo sapiens is 30.
Turning to `Cc1[nH]nc2cc(-c3ccn4c(NC5CCCCC5)c(CCc5ccccc5)nc4c3)ccc12`, the figures for the IC50 (on CREB-binding protein [5]; in [1]) were 8.02 µM and 0.51 µM, respectively. Besides, the Ratio IC50 in the assay listed under Homo sapiens came out at 0.06. For the same compound, the inhibition result in [6] was “inactive”.
Turning to `COc1ccc(-c2nc3cc(C)cc(C)n3c2NC(C)(C)CC(C)(C)C)cc1`, the IC50 in [1] was over 50 µM. Further, in the assay listed under Homo sapiens, the Ratio IC50 was over 3.
With `CCOc1ccc(CCc2nc3cc(-c4c(C)noc4C)ccn3c2NC2CCCCC2)cc1Cl`, the IC50 in assay [1] was over 50 µM. The Ratio IC50 in the assay listed under Homo sapiens was 20.
With `COc1ccc(CCc2nc3cc(-c4c(C)noc4C)ccn3c2NC23CC4CC(CC(C4)C2)C3)cc1`, the Ratio IC50 in the assay filed under Homo sapiens was 8.
The same measure, in the same setting: then `CCCOc1ccc(CCc2nc3cc(-c4c(C)noc4C)ccn3c2NC2CCCCC2)cc1`, with 28.
As to `COc1ccc(CCc2nc3cc(-c4c(C)noc4C)ccc3n2C[C@H](C)N2CCOCC2)cc1Cl`, the IC50 came out at 7.94 µM in assay [1] and 1.53 µM with MOLM-13.
The compound `COc1ccc(CCc2nc3cc(-c4c(C)noc4C)ccn3c2NC(C)(C)C)cc1` showed an IC50 in [1] of over 50 µM. Also, the Ratio IC50 in the assay listed under Homo sapiens was over 21.
Regarding `Cc1noc(C)c1-c1ccn2c(NC(C)(C)CC(C)(C)C)c(CCc3ccc(OC(C)C)cc3)nc2c1`, the IC50 (on CREB-binding protein [5]; in assay [1]) was over 50 µM each time. Also, the Ratio IC50 in the assay filed under Homo sapiens amounted to 1.
In [1], `COc1ccc(-c2nc3cc(-c4c(C)noc4C)ccn3c2NC23CC4CC(CC(C4)C2)C3)cc1` showed an IC50 of over 50 µM. Moreover, in the assay listed under Homo sapiens, the Ratio IC50 was over 23.
The compound `Cc1noc(C)c1-c1ccc2nc(-c3ccc(N4CCN(C(=O)CCCC(=O)NCCCOCCOCCOCCCNC(=O)CCCC[C@@H]5SC[C@@H]6NC(=O)N[C@@H]65)CC4)cc3)c(NC3CCCCC3)n2c1` yielded a Kd in assay [7] of 13 µM.
For `COc1ccc(Cc2nc3cc(-c4c(C)noc4C)ccn3c2NC2CCCCC2)cc1`, the Ratio IC50 in the assay filed under Homo sapiens is 2.
As to `COc1ccc(-c2nc3cc(C)cc(C)n3c2NC23CC4CC(CC(C4)C2)C3)cc1`, the IC50 in assay [1] is over 50 µM. In the assay listed under Homo sapiens, the Ratio IC50 is over 3.
On to `COc1ccc(CCc2nc3cc(-c4c(C)noc4C)ccn3c2NC2CCCCC2)cc1Cl`, for which the Tm worked out at 51.7 °C at CREB-binding protein [2], 47 °C in assay [3] and 50.1 °C in assay [4]. The Kd at CREB-binding protein [8] was 0.315 µM; in assay [7] it was 0.215 µM; in assay [9], over 10 µM. Besides, the IC50 with MOLM-13 amounted to 1.74 µM. Moreover, the inhibition entry (at CREB-binding protein [10]; on CREB-binding protein [11]; at CREB-binding protein [12]; in [6]) was “Active” in each case.
`COc1ccc(CCCc2nc3cc(-c4c(C)noc4C)ccn3c2NC(C)(C)CC(C)(C)C)cc1`: the IC50 (on CREB-binding protein [5]; in [1]) was over 50 µM in each case. In addition, the Ratio IC50 in the assay filed under Homo sapiens turned out to be 1.
Consider `Cc1noc(C)c1-c1ccn2c(NC(C)(C)CC(C)(C)C)c(CCc3ccccc3)nc2c1`, for which the Ratio IC50 in the assay filed under Homo sapiens amounted to 1.
`COc1ccc(CCc2nc3cc(-c4c(C)noc4C)ccn3c2NC2CCCCC2)cc1`: the Ratio IC50 in the assay filed under Homo sapiens was determined as 41. The Tm on CREB-binding protein [2] was determined as 51.5 °C; in [3] it was 46.8 °C; in assay [4], 51.1 °C. The Kd at CREB-binding protein [8] came to 0.265 µM; in assay [7], 0.285 µM; in assay [9] it was 9.2 µM.
In the case of `Cc1noc(C)c1-c1ccn2c(NC34CC5CC(CC(C5)C3)C4)c(CCc3ccccc3)nc2c1`, in the assay filed under Homo sapiens, the Ratio IC50 is 7.
Take `CCOc1ccc(CCc2nc3cc(-c4c(C)noc4C)ccn3c2NC(C)(C)CC(C)(C)C)cc1Cl`: in [1], the IC50 was over 50 µM. The Ratio IC50 in the assay filed under Homo sapiens was over 2.
Turning to `Cc1noc2cc(-c3ccn4c(NC5CCCCC5)c(CCc5ccccc5)nc4c3)ccc12`, the IC50 is over 50 µM at CREB-binding protein [5] and 3.02 µM in assay [1]. Besides, the Ratio IC50 in the assay listed under Homo sapiens is 0.06. Also, the inhibition entry in assay [6] is “inactive”.
Take `COc1ccc(CCc2nc3cc(-c4c(C)noc4C)ccn3c2NC2CCCCC2)cc1OC`: at CREB-binding protein [5], the IC50 amounted to 0.75 µM. For the same compound, the Ratio IC50 in the assay listed under Homo sapiens turned out to be 8.
`COc1ccc(CCc2nc3cc(-c4c(C)noc4C)ccn3c2NCc2ccccc2)cc1`: in the assay listed under Homo sapiens, the Ratio IC50 stood at 4.
In assay [1], `COc1ccc(-c2nc3cc(-c4c(C)noc4C)ccn3c2NC2CCCCC2)cc1` yielded an IC50 of over 50 µM. In addition, the Ratio IC50 in the assay listed under Homo sapiens was over 4.
Take `COc1ccc(CCCc2nc3cc(-c4c(C)noc4C)ccn3c2NC2CCCCC2)cc1`: in the assay filed under Homo sapiens, the Ratio IC50 is 3.
For `COc1ccc(CCc2nc3cc(-c4c(C)noc4C)ccn3c2NCc2ccc(Cl)cc2)cc1`, the IC50 was 1.6 µM at CREB-binding protein [5] and 7.94 µM in assay [1]. Further, the Ratio IC50 in the assay filed under Homo sapiens came to 5.
Consider `Cc1noc(C)c1-c1ccn2c(NC(C)(C)C)c(CCc3ccccc3)nc2c1`, for which the Ratio IC50 in the assay listed under Homo sapiens amounted to 6.
The compound `COc1ccc(CCc2nc3cc(-c4c(C)noc4C)ccn3c2NC(C)(C)CC(C)(C)C)cc1` gave an IC50 in assay [1] of over 50 µM. Also, in the assay filed under Homo sapiens, the Ratio IC50 was over 2.
For the compound `CCOc1ccc(CCc2nc3cc(-c4c(C)noc4C)ccn3c2NC(C)(C)CC(C)(C)C)cc1`, the Ratio IC50 in the assay filed under Homo sapiens is over 1.
Same read-out and setting: then `CN1Cc2cc(-c3ccn4c(NC5CCCCC5)c(CCc5ccccc5)nc4c3)ccc2NC1=O`, with 1; and `COc1ccc(CCc2nc3cc(-c4c(C)noc4C)ccn3c2NCCN2CCOCC2)cc1`, with 7.

One may read the IC50 as the concentration that gives 50% inhibition. A word on the Kd: it is a measure of binding affinity in units of concentration.
